The values below come from ChEMBL document CHEMBL1154046, “Synthesis of some urea and thiourea derivatives of 3-phenyl/ethyl-2-thioxo-2,3-dihydrothiazolo[4,5-d]pyrimidine and their antagonistic effects on haloperidol-induced catalepsy and oxidative stress in mice” (2009).

Assay [1] has as its system Mus musculus. The assay is described as follows: Inhibition of haloperidol-induced catalepsy in Swiss albino mouse assessed as time elapsed until release of forepaw from bar at 100 mg/kg, […] 30 min prior to haloperidol challenge measured after 60 mins by bar test. The assay is classed as functional. Conditions: route intraperitoneal, in the assay text read “ip” for “po”. Put shortly:
(§1)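 Adult male pathogen-free Swiss albino mice (18–25 g), n = 5 per group, each used once. Compounds at 100 mg/kg i.p. were given as a suspension in 0.5% gum acacia 30 min before haloperidol 5 mg/kg i.p. Forepaws were placed on a horizontal bar 9 cm high, and descent time was recorded every 30 min for 3 h. Testing ran at 23 ± 1 °C under 20 lux. Values are mean ± S.E.M.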

The subject of assay [2] is Mus musculus. The assay is described as follows: Inhibition of haloperidol-induced catalepsy in Swiss albino mouse assessed as time elapsed until release of forepaw from bar at 100 mg/kg, […] 30 min prior to haloperidol challenge measured after 30 mins by bar test. The assay is classed as functional. Conditions: route intraperitoneal, in the assay text read “ip” for “po”. Put shortly: as §1

The subject of assay [3] is Mus musculus. The assay is described as follows: Inhibition of haloperidol-induced catalepsy in Swiss albino mouse assessed as time elapsed until release of forepaw from bar at 100 mg/kg, […] 30 min prior to haloperidol challenge measured after 90 mins by bar test. In kind it is functional. The following applies: route intraperitoneal, in the assay text read “ip” for “po”. Put shortly: as §1

The test system of assay [4] is Mus musculus. The assay is described as follows: Inhibition of haloperidol-induced catalepsy in Swiss albino mouse assessed as time elapsed until release of forepaw from bar at 100 mg/kg, […] 30 min prior to haloperidol challenge measured after 120 mins by bar test. The following applies: route intraperitoneal, in the assay text read “ip” for “po”. In kind it is functional. In a few lines:
as §1

Assay [5] relates to Mus musculus. The assay is described as follows: Inhibition of haloperidol-induced catalepsy in Swiss albino mouse assessed as time elapsed until release of forepaw from bar at 100 mg/kg, […] 30 min prior to haloperidol challenge measured after 150 mins by bar test. The assay is classed as functional. Conditions: route intraperitoneal, in the assay text read “ip” for “po”. In a few lines:
as §1

Assay [6] concerns Mus musculus. The assay is described as follows: Inhibition of haloperidol-induced catalepsy in Swiss albino mouse assessed as time elapsed until release of forepaw from bar at 100 mg/kg, […] 30 min prior to haloperidol challenge measured after 180 mins by bar test. Conditions: route intraperitoneal, in the assay text read “ip” for “po”. The assay is classed as functional. Put shortly: as §1

In assay [7] the test system is Mus musculus. The assay is described as follows: Inhibition of haloperidol-induced catalepsy in Swiss albino mouse at 100 mg/kg, […] 30 min prior to haloperidol challenge by bar test relative to haloperidol control. Conditions: route intraperitoneal, in the assay text read “ip” for “po”. In kind it is functional. In a few lines:
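Mice received compound at 100 mg/kg i.p. (in 0.5% gum acacia) 30 min before haloperidol 5 mg/kg i.p., n = 5. The bar test was run every 30 min over 3 h, and descent times were summed as CDT [3 h]. Haloperidol CDT minus vehicle CDT was set as 100% catalepsy, and % inhibition was calculated against it.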

Assay [8] has as its system Brain. The assay is described as follows: Antioxidant activity against lipid peroxidation in haloperidol-stimulated Swiss albino mouse brain assessed as malonaldehyde level per mg of protein by lipid peroxidation assay (Rvb= 5.521 +/- 0.23 nmol). In kind it is functional, tissue-based. In a few lines: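 Compound was given 30 min before haloperidol 5 mg/kg i.p. Brain was homogenized in 50 mM Tris-HCl pH 7.4. Homogenate was mixed with SDS, acetic acid and 0.8% TBA, heated 1 h at 95 °C, and extracted into n-butanol/pyridine (15:1). Upper-layer A532 was converted to MDA using ε 1.56 × 10⁵, and protein was measured by Lowry. Results are nmol MDA/mg protein, n = 5.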

Assay [9] deals with Brain. The assay is described as follows: Antioxidant activity against GSH in haloperidol-stimulated Swiss albino mouse brain assessed as reduced glutathione level per gm of tissue (Rvb= 6.753 +/- 0.15 ug). The assay is classed as functional.
Assay [10] concerns Brain. The assay is described as follows: Antioxidant activity in haloperidol-stimulated Swiss albino mouse brain assessed as oxidized glutathione peroxidase level per g of protein (Rvb= 0.765+/- 0.13 U). The assay is classed as functional.
Assay [11] relates to Brain. The assay is described as follows: Antioxidant activity in haloperidol-stimulated Swiss albino mouse brain assessed as superoxide dismutase level per mg of protein (Rvb= 0.941+/- 0.15 U). In kind it is functional.

Take `COc1ccccc1NC(=O)Nc1ncnc2c1sc(=S)n2-c1ccccc1`: the Catalepsy time (forepaw descent time) in the assay with Mus musculus [1] is 0.817 min. In addition, in the assay with Mus musculus [2], the descent time came out at 0.433 min. Further, the catalepsy descent time in the assay with Mus musculus [3] came to 0.95 min; in the assay with Mus musculus [4] it was 1.48 min. The Time to forepaw release from bar in the assay with Mus musculus [5] was 1.38 min. Moreover, the Catalepsy duration (time to release forepaw from bar) with Mus musculus [6] is 1.57 min. The compound further displayed an inhibition (INH) with Mus musculus [7] of 23.4%. For the same compound, the Activity with Brain [8] is 3.2 nmol; in the assay on Brain [9] it was 14.362 µg; in the assay with Brain [10], 1.134 U; in the assay with Brain [11] it was 1.992 U.

Regarding `COc1ccccc1NC(=S)Nc1ncnc2c1sc(=S)n2-c1ccccc1`, in the assay on Mus musculus [1], the Catalepsy time (forepaw descent time) was 0.733 min. Further, the descent time with Mus musculus [2] worked out at 0.417 min. Besides, the catalepsy descent time in the assay on Mus musculus [3] is 1.3 min; with Mus musculus [4] it was 1.8 min. In addition, the Time to forepaw release from bar with Mus musculus [5] was found to be 1.87 min. Also, the Catalepsy duration (time to release forepaw from bar) in the assay with Mus musculus [6] is 1.82 min. For the same compound, the inhibition (INH) in the assay with Mus musculus [7] is 28.5%. Moreover, the Activity in the assay on Brain [8] stood at 2.75 nmol; in the assay with Brain [9] it was 14.2 µg; in the assay on Brain [10], 1.6 U; with Brain [11], 2.35 U.

Take `CCn1c(=S)sc2c(NC(=O)Nc3ccccc3OC)ncnc21`: the Catalepsy time (forepaw descent time) with Mus musculus [1] was 0.517 min. In the assay on Mus musculus [2], the descent time was 0.583 min. The catalepsy descent time with Mus musculus [3] worked out at 0.667 min; with Mus musculus [4] it was 1.5 min. Also, in the assay on Mus musculus [5], the Time to forepaw release from bar turned out to be 2.25 min. The Catalepsy duration (time to release forepaw from bar) in the assay with Mus musculus [6] worked out at 2.62 min. In the assay with Mus musculus [7], the inhibition (INH) was determined as 29.3%. Also, the Activity in the assay on Brain [8] amounted to 2.81 nmol; with Brain [9] it was 14 µg; in the assay on Brain [10], 1.54 U; in the assay with Brain [11] it was 1.81 U.

Consider `CCn1c(=S)sc2c(NC(=S)Nc3ccccc3OC)ncnc21`, for which the Catalepsy time (forepaw descent time) in the assay on Mus musculus [1] is 0.25 min. In the assay on Mus musculus [2], the descent time stood at 0.3 min. For the same compound, the catalepsy descent time with Mus musculus [3] came out at 0.883 min; with Mus musculus [4] it was 1.25 min. The Time to forepaw release from bar with Mus musculus [5] worked out at 1.62 min. Besides, the Catalepsy duration (time to release forepaw from bar) in the assay with Mus musculus [6] stood at 2.4 min. The compound also gave an inhibition (INH) with Mus musculus [7] of 23.7%. Also, the Activity in the assay with Brain [8] came to 3.12 nmol; with Brain [9] it was 11.672 µg; in the assay on Brain [10], 1.331 U; in the assay with Brain [11], 1.866 U.

For the compound `N[C@@H](Cc1ccc(O)c(O)c1)C(=O)O` [LEVODOPA], in the assay on Mus musculus [1], the Catalepsy time (forepaw descent time) stood at 0.633 min. For the same compound, in the assay with Mus musculus [2], the descent time came to 0.317 min. The catalepsy descent time worked out at 1.43 min with Mus musculus [3] and 1.47 min in the assay on Mus musculus [4]. The Time to forepaw release from bar with Mus musculus [5] stood at 1.42 min. Further, the Catalepsy duration (time to release forepaw from bar) in the assay with Mus musculus [6] was 1.8 min. Moreover, the inhibition (INH) with Mus musculus [7] amounted to 25.1%.

In the case of `O=C(Nc1ccc([N+](=O)[O-])cc1)Nc1ncnc2c1sc(=S)n2-c1ccccc1`, the Catalepsy time (forepaw descent time) in the assay on Mus musculus [1] came to 1.32 min. Further, in the assay on Mus musculus [2], the descent time came to 0.883 min. In addition, the catalepsy descent time in the assay on Mus musculus [3] worked out at 1.98 min; with Mus musculus [4] it was 2.08 min. Moreover, the Time to forepaw release from bar in the assay on Mus musculus [5] is 3.18 min. The Catalepsy duration (time to release forepaw from bar) in the assay on Mus musculus [6] was 3.93 min. This compound displayed an inhibition (INH) in the assay on Mus musculus [7] of 49.7%.

As to `Fc1ccc(NC(=S)Nc2ncnc3c2sc(=S)n3-c2ccccc2)cc1`, the Catalepsy time (forepaw descent time) in the assay with Mus musculus [1] was 2.15 min. The descent time in the assay on Mus musculus [2] is 1.25 min. Further, the catalepsy descent time is 2.75 min with Mus musculus [3] and 3.25 min with Mus musculus [4]. The Time to forepaw release from bar in the assay on Mus musculus [5] came out at 3.63 min. In the assay on Mus musculus [6], the Catalepsy duration (time to release forepaw from bar) was found to be 3.33 min. This compound also had an inhibition (INH) with Mus musculus [7] of 61.3%.

As for `O=C(Nc1ccccc1F)Nc1ncnc2c1sc(=S)n2-c1ccccc1`, the Catalepsy time (forepaw descent time) with Mus musculus [1] is 2.1 min. Also, the descent time in the assay on Mus musculus [2] is 1.38 min. The catalepsy descent time in the assay with Mus musculus [3] was 2.77 min; with Mus musculus [4], 2.35 min. Further, the Time to forepaw release from bar with Mus musculus [5] was 2.53 min. Besides, the Catalepsy duration (time to release forepaw from bar) in the assay with Mus musculus [6] stood at 2.63 min. Besides, the inhibition (INH) in the assay on Mus musculus [7] stood at 51.2%.

Take `CCn1c(=S)sc2c(NC(=S)Nc3ccccc3)ncnc21`: the Catalepsy time (forepaw descent time) in the assay on Mus musculus [1] was 1.92 min. For the same compound, the descent time in the assay with Mus musculus [2] was determined as 1.22 min. The catalepsy descent time with Mus musculus [3] came out at 2.32 min; in the assay on Mus musculus [4], 2.33 min. Besides, the Time to forepaw release from bar in the assay with Mus musculus [5] was 2.87 min. Moreover, the Catalepsy duration (time to release forepaw from bar) in the assay on Mus musculus [6] turned out to be 2.85 min. Also, the inhibition (INH) in the assay with Mus musculus [7] is 50.1%.

As to `O=C(Nc1ccccc1)Nc1ncnc2c1sc(=S)n2-c1ccccc1`, in the assay on Mus musculus [1], the Catalepsy time (forepaw descent time) came to 2.13 min. In addition, the descent time with Mus musculus [2] stood at 0.75 min. In addition, the results for the catalepsy descent time in the assay with Mus musculus [3] and in the assay with Mus musculus [4] were 1.63 min and 2.23 min, respectively. Besides, the Time to forepaw release from bar with Mus musculus [5] was 3.33 min. Further, the Catalepsy duration (time to release forepaw from bar) in the assay on Mus musculus [6] stood at 3.25 min. Besides, the inhibition (INH) with Mus musculus [7] turned out to be 49.5%.
